# Experimental data as given in ChEMBL document CHEMBL1287653, “Structural modifications on the phenazine N,N'-dioxide-scaffold looking for new selective hypoxic cytotoxins” (Eur J Med Chem, 2010).
# Tested on: Calf thymus DNA
# Test: Binding affinity to calf thymus DNA assessed as fluorescence quenching at 20 uM after 24 hrs by fluorescence spectroscopy analysis
# Type: nucleic-acid assay
# Design: unit not given here
# Details: Bos taurus
row,SMILES,Kq
1,Cc1ccc2c(c1)nc1cc(N)ccc1[n+]2[O-],5.3
2,Cc1ccc2nc3ccc(N)cc3nc2c1,6.1
3,Nc1ccc2nc3ccc(Br)cc3nc2c1,7.3
4,Nc1ccc2c(c1)[n+]([O-])c1cc(F)ccc1[n+]2[O-],7.8
5,Nc1ccc2c(c1)nc1cc(Br)ccc1[n+]2[O-],4.2

# Tested on: not listed separately
# Test: Cytotoxicity against chinese hamster V79 cells assessed as survival fraction under normoxic condition at 20 uM after 7 days by crystal violet staining relative to control
# Type: cell-based, Cricetulus griseus
# Details: read-out: Activity
# Method in brief: (§1)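 Exponential-phase V79 cells trypsinized into gassed suspension culture (2 × 10^4 cells/mL, EMEM, 10% FBS, 10 mM HEPES). Compound added 30 min after gassing began, in duplicate flasks, with a DMSO control; exposure 2 h. Cells then plated for colony formation at 37 °C, 5% CO2, for 7 days and stained with crystal violet. Colonies >64 cells counted; survival = PEtreated/PEcontrol × 100; means of two experiments.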
row,SMILES,"viability at 168 h, 20 µM"
1,Cc1cc2c(cc1F)[n+]([O-])c1ccc(O)cc1[n+]2[O-],100%
2,Cc1cc2c(cc1F)[n+]([O-])c1ccc(N)cc1[n+]2[O-],88%
3,Cc1ccc2c(c1)nc1cc(N)ccc1[n+]2[O-],100%
4,Cc1ccc2c(c1)[n+]([O-])c1cc(O)c3ncccc3c1[n+]2[O-],49%
5,Cc1ccc2nc3ccc(N)cc3nc2c1,98%
6,Nc1ccc2c(c1)[n+]([O-])c1cc(Cl)c(Cl)cc1[n+]2[O-],2%
7,Nc1ccc2nc3ccc(Br)cc3nc2c1,0%
8,Nc1ccc2c(c1)[n+]([O-])c1cc(F)ccc1[n+]2[O-],0%
9,[O-][n+]1c2ccc(O)cc2[n+]([O-])c2cc(Cl)c(Cl)cc21,1%
10,Nc1ccc2c(c1)nc1cc(Br)ccc1[n+]2[O-],0%
11,O=C(CCl)Oc1ccc2c(c1)[n+]([O-])c1cc(Br)ccc1[n+]2[O-],84%
12,[O-][n+]1c2ccc(Br)cc2[n+]([O-])c2cc(OCc3ccccc3)ccc21,86%

# Tested on: V79
# Test: Cytotoxicity against chinese hamster V79 cells assessed as survival fraction under hypoxic condition at 20 uM after 7 days by crystal violet staining relative to control
# Type: functional, Cricetulus griseus
# Details: not given
# Method in brief: (§2)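 V79 Chinese hamster lung fibroblasts grown in EMEM with 10% FBS, then set up as suspension cultures (2 × 10^4 cells/mL, EMEM, 10% FBS, 10 mM HEPES) under simulated hypoxic gassing. Compound in DMSO added 30 min after gassing began, duplicate flasks per dose, 2 h exposure. Cells then plated and grown 7 days at 37 °C, stained with crystal violet, and colonies >64 cells counted. Survival = PEtreated/PEcontrol × 100.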
row,SMILES,Activity
1,Cc1cc2c(cc1F)[n+]([O-])c1ccc(O)cc1[n+]2[O-],95%
2,Cc1cc2c(cc1F)[n+]([O-])c1ccc(N)cc1[n+]2[O-],15%
3,Cc1ccc2c(c1)nc1cc(N)ccc1[n+]2[O-],100%
4,Cc1ccc2c(c1)[n+]([O-])c1cc(O)c3ncccc3c1[n+]2[O-],46%
5,Cc1ccc2nc3ccc(N)cc3nc2c1,100%
6,Nc1ccc2c(c1)[n+]([O-])c1cc(Cl)c(Cl)cc1[n+]2[O-],0%
7,Nc1ccc2nc3ccc(Br)cc3nc2c1,0%
8,Nc1ccc2c(c1)[n+]([O-])c1cc(F)ccc1[n+]2[O-],0%
9,[O-][n+]1c2ccc(O)cc2[n+]([O-])c2cc(Cl)c(Cl)cc21,0%
10,Nc1ccc2c(c1)nc1cc(Br)ccc1[n+]2[O-],0%
11,O=C(CCl)Oc1ccc2c(c1)[n+]([O-])c1cc(Br)ccc1[n+]2[O-],62%
12,[O-][n+]1c2ccc(Br)cc2[n+]([O-])c2cc(OCc3ccccc3)ccc21,90%

# Tested on: not listed separately
# Test: Cytotoxicity against chinese hamster V79 cells assessed as survival fraction under normoxic condition at 10 uM after 7 days by crystal violet staining relative to control
# Type: cell-based, Cricetulus griseus
# Details: read-out: Activity
# Method in brief: as §1
row,SMILES,"viability at 168 h, 10 µM"
1,Nc1ccc2c(c1)[n+]([O-])c1cc(Cl)c(Cl)cc1[n+]2[O-],3%
2,Nc1ccc2c(c1)[n+]([O-])c1cc(F)ccc1[n+]2[O-],30%
3,[O-][n+]1c2ccc(O)cc2[n+]([O-])c2cc(Cl)c(Cl)cc21,0%

# Tested on: Calf thymus DNA
# Test: Binding affinity to calf thymus DNA assessed as ratio of final absorbance area to absorbance of compound at 100 uM after 24 hrs by UV spectrophotometer analysis
# Type: nucleic-acid assay
# Details: Bos taurus
# Method in brief: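 Calf thymus DNA in 10 mM Tris-HCl, pH 7.4. Compound stock 10^-4 M (≤5% solvent), diluted with water to 2 × 10^-5 M, then mixed 1:1 with DNA solution. Rotated 24 h; UV spectra taken at 20 °C in a 1-cm cell. Areas of a 20 nm band at λmax at 0 and 24 h; reported as a24/a0.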
row,SMILES,Ratio
1,Cc1cc2c(cc1F)[n+]([O-])c1ccc(O)cc1[n+]2[O-],0.83
2,CC[n+]1c(-c2ccccc2)c2cc(N)ccc2c2ccc(N)cc21,0.5
3,Cc1cc2c(cc1F)[n+]([O-])c1ccc(N)cc1[n+]2[O-],0.85
4,O=C1c2c(O)ccc(O)c2C(=O)c2c(NCCNCCO)ccc(NCCNCCO)c21,0
5,Cc1ccc2c(c1)nc1cc(N)ccc1[n+]2[O-],0.92
6,Cc1ccc2nc3ccc(N)cc3nc2c1,0.85
7,Nc1ccc2c(c1)[n+]([O-])c1cc(Cl)c(Cl)cc1[n+]2[O-],0.98
8,CN1CCN(c2ccc3[nH]c(-c4ccc5[nH]c(-c6ccc(O)cc6)nc5c4)nc3c2)CC1,0.57
9,Nc1ccc2nc3ccc(Br)cc3nc2c1,0.9
10,COc1cc(NS(C)(=O)=O)ccc1Nc1c2ccccc2nc2ccccc12,0.3
11,Nc1ccc2c(c1)[n+]([O-])c1cc(F)ccc1[n+]2[O-],0.88
12,[O-][n+]1c2ccc(O)cc2[n+]([O-])c2cc(Cl)c(Cl)cc21,0.96
13,Nc1ccc2c(c1)nc1cc(Br)ccc1[n+]2[O-],0.92
14,[O-][n+]1c2ccc(Br)cc2[n+]([O-])c2cc(OCc3ccccc3)ccc21,0.88

# Tested on: V79
# Test: Cytotoxicity against chinese hamster V79 cells assessed as concentration required to kill 99% cells under hypoxic condition after 7 days by crystal violet staining relative to control
# Type: functional, Cricetulus griseus
# Details: not given
# Method in brief: as §2
row,SMILES,Activity
1,Nc1ccc2c(c1)[n+]([O-])c1cc(Cl)c(Cl)cc1[n+]2[O-],10 µM
2,Nc1ccc2c(c1)[n+]([O-])c1cc(F)ccc1[n+]2[O-],2.5 µM

# Tested on: V79
# Test: Cytotoxicity against chinese hamster V79 cells assessed as survival fraction under hypoxic condition at 10 uM after 7 days by crystal violet staining relative to control
# Type: functional, Cricetulus griseus
# Details: not given
# Method in brief: as §2
row,SMILES,Activity
1,Nc1ccc2c(c1)[n+]([O-])c1cc(Cl)c(Cl)cc1[n+]2[O-],18%
2,Nc1ccc2c(c1)[n+]([O-])c1cc(F)ccc1[n+]2[O-],0%
3,[O-][n+]1c2ccc(O)cc2[n+]([O-])c2cc(Cl)c(Cl)cc21,8%

# Tested on: V79
# Test: Hypoxic cytotoxicity ratio, concentration required to kill 99% chinese hamster V79 cells under normoxic condition to hypoxic condition
# Type: functional, Cricetulus griseus
# Details: not given
# Method in brief: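 Clonogenic V79 suspension-culture assay run under both air and hypoxic gassing. Cells exposed 2 h in duplicate flasks per dose, then colonies counted after 7 days with crystal violet. Dose–response curves give the dose producing 1% of control survival in each condition. Ratio = air dose divided by hypoxic dose.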
row,SMILES,Ratio
1,Nc1ccc2c(c1)[n+]([O-])c1cc(Cl)c(Cl)cc1[n+]2[O-],0.9
2,Nc1ccc2c(c1)[n+]([O-])c1cc(F)ccc1[n+]2[O-],6.8
